# Screening results from PubChem BioAssay.
# Rows were chosen to be rich in hits. Some 2.2% of all compounds tested hit in one or more screens of this group.
# CHRM5 agonist: human M5 muscarinic receptor agonists, primary screen, CHO-K1 cells, Fluo-8 calcium fluorescence; activation, % at 3 µM; AID 624037, 2012; 360,000 tested, 0.19% active; CHO-K1 hM5 cells; 0% DMSO wells, 100% maximal acetylcholine response;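 active = activation above the run's mean over test compounds plus 3 SD, cut at about 23% in these data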;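 also: signal is peak over basal fluorescence ratio across the kinetic read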
# Target sequence (P08912 whole entry, looked up): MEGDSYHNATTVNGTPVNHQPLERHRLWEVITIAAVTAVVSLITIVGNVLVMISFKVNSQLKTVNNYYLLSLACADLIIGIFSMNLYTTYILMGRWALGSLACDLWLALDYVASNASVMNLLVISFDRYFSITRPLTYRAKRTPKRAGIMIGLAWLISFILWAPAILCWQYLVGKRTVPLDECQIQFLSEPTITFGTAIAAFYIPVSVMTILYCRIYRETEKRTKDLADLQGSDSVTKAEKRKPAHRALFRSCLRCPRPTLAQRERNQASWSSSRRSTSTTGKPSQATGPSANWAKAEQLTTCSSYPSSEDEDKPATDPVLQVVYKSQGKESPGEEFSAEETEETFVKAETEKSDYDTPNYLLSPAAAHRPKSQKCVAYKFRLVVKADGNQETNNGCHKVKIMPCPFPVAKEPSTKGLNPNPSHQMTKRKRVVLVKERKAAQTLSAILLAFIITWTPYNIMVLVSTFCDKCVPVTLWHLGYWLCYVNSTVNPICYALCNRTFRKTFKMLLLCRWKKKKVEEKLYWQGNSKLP
# M5 PAM: human M5 muscarinic receptor positive allosteric modulators, primary screen, CHO-K1 cells, Fluo-8 calcium fluorescence | Muscarinic acetylcholine receptor M5 (Homo sapiens), P08912 | CHO-K1 hM5, ACh EC20 PAM; 0% = ACh EC20, 100% = ACh EC100 | activation, % at 3 µM | 360,000 tested, 0.3% active;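 active = activation above the run cutoff, the mean activation of all test compounds plus 3 SD, cut at about 18% in these data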
#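 Probe or stimulus: acetylcholine, EC20 level; Assay system: human M5 receptor in CHO-K1 cells; Schedule: compound preincubation 140 s before EC20 acetylcholine addition; Technique: intracellular calcium via Fluo-8 fluorescence; Dosing: single-point, 3 µM nominal; Read-out basis: percent activation from peak-over-basal fluorescence ratio, scaled EC20-to-EC100 acetylcholine; Repeats: one well per compound, no replicates.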
# M1 PAM: human M1 muscarinic receptor positive allosteric modulators, primary screen, CHO-K1 cells, Fluo-8 calcium fluorescence, 1536-well. CHO-K1 hM1, ACh EC20; 0% = ACh EC20, 100% = maximal ACh. activation, % at 3 µM. 360,000 tested, 0.088% active. AID 588819, 2011; in the data active = activation above about 19%, passing the limit was not always enough
# CHRM1 antagonist: human M1 muscarinic receptor antagonists, primary screen, CHO-K1 cells, Fluo-8 calcium fluorescence, 1536-well; 360,000 tested, 1.3% active; CHO-K1 hM1, ACh EC80 antagonist; Muscarinic acetylcholine receptor M1 (Homo sapiens), P11229; AID 588852, 2011; inhibition, % at 3 µM;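 active = percent inhibition above its own plate's cutoff, namely the mean of that plate's compound wells plus 3 SD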;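 also: peak over basal fluorescence ratio during 140 s after agonist addition; 0% = ACh EC80 plus DMSO and 100% = DMSO alone without agonist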
# M1 ag: human M1 muscarinic receptor agonists, primary screen, Fluo-8 calcium fluorescence, CHO-K1 cells, HTS; Muscarinic acetylcholine receptor M1 (Homo sapiens), P11229; CHO-K1 hM1, agonist mode; 0% DMSO, 100% acetylcholine EC100; activation, % at 3 µM; 360,000 tested, 0.33% active; AID 588814, 2011;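 active = activation above the run's mean compound activation plus 3 SD, cut at about 16% in these data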;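 also: peak over basal fluorescence ratio within a 140 s kinetic read after compound addition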
# CHRM5 antagonist: human M5 muscarinic receptor antagonists, primary screen, CHO cells, Fluo-8 calcium fluorescence. Muscarinic acetylcholine receptor M5 (Homo sapiens), P08912. CHO-hM5 cells, ACh EC80. inhibition, % at 3 µM. 360,000 tested, 0.59% active. AID 624040, 2012;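 active = inhibition above a per-plate cutoff, the mean of that plate's test compounds plus 3 SD, cut at about 27% in these data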;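 also: 0% = acetylcholine EC80 with DMSO and 100% = DMSO without agonist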
# * marks the source's active call; other numbers are inactive results; nt = no result shown.
SMILES,CHRM5 agonist,M5 PAM,M1 PAM,CHRM1 antagonist,M1 ag,CHRM5 antagonist
CCCCn1c(=NC(=O)c2ccco2)c(C(=O)OCC)cc2c(=O)n3ccccc3nc21,-8,-10,4,-3,-2,-4
CC1(C(=O)NS(=O)(=O)c2ccc(Cl)cc2)CCN1C(=O)CCC1CCCC1 (stereo unspecified),0,-1,7,-12,-5,3
Cc1ccc(C#CC[N+](C)(C)CC#Cc2ccccc2)cc1,-14,-27,-18,30*,-7,19
COCCNC(=O)c1cccc(OC2CCN(Cc3ccc(C(C)C)cc3)CC2)c1,-20,-33,-11,11,-8,12
CCCCCOc1ccc(C(=O)CCC(=O)N2CCCC2)cc1,-6,-6,-19,22*,-11,18
CN(c1ccccc1)S(=O)(=O)c1ccc(NC(=O)c2nc(S(C)(=O)=O)ncc2Cl)cc1,2,-12,-10,31,0,31*
COc1ccc(C(=O)Nc2cc(OC)c(NC(=O)Nc3ccccc3)cc2OC)cc1,0,0,-2,-4,-5,-2
CC(C)C(N)c1csc(Nc2nncc3ccccc23)n1 (stereo unspecified),2,2,-3,10,-3,-3
CCC(C)NCCOCCOc1ccc(F)cc1 (stereo unspecified),-4,6,3,-14,-6,-7
Cc1ccc(C(=O)OCC(=O)NC(C)c2ccccc2)s1 (stereo unspecified),0,1,1,-10,-2,21
CN(Cc1ccc(Cl)cc1Cl)C(=O)C1CC(=O)N(Cc2ccco2)C1 (stereo unspecified),-1,-3,-7,-4,-9,7
CCC(C)c1ccccc1OCCn1ccnc1 (stereo unspecified),-7,-18,-20,24,-12,30*
Cc1ccc(C(=O)N2CCN(S(=O)(=O)c3ccccc3)CC2)cc1,1,4,-9,31*,-6,-17
O=C(NCC(c1ccco1)N1CCCC1)c1ccc(S(=O)(=O)Nc2ccc(F)cc2)cc1 (stereo unspecified),-2,-14,-25,50*,-1,8
Cc1cnc(CNC(=O)c2csc([C@H]3C[C@H](O)[C@@H](CO)O3)n2)cn1,1,3,6,-13,1,1
O=C(NCc1cccnc1)Nc1cccc([N+](=O)[O-])c1,-5,-11,7,-5,-1,28*
O=C(C[C@H]1C/C=C\C[C@H](Cc2ccc(F)cc2)C(=O)O[C@@H](c2ccccc2)CNC1=O)N[C@@H](CO)Cc1ccccc1,-1,-2,2,-1,-3,7
Cc1cc(/C=C(\C#N)c2nc3ccccc3[nH]2)c(C)n1C,-1,-3,9,-7,-8,0
CC(=O)N1CCN(C(=O)COc2ccc(N(C)S(=O)(=O)c3cccs3)cc2)CC1,-1,20*,4,-5,-5,-1
COc1ccc(Cl)cc1S(=O)(=O)NC(C)C(=O)NCc1cccnc1 (stereo unspecified),-3,-6,-1,-4,-2,3
O=C1C2C3c4ccccc4C(c4ccccc43)[C@@H]2C(=O)N1c1ccccn1 (stereo partly specified),-3,-1,3,-8,-5,4
CC1=C(C)CC(C(=O)Nc2nccs2)C(C(=O)O)C1 (stereo unspecified),3,-3,15,-21,-3,0
CCCCCCOC1(c2ccccc2)OC(=O)c2ccccc21 (stereo unspecified),-4,-8,-1,-7,-6,6
CCCN1C(=O)S/C(=C/c2ccc(N3CCOCC3)o2)C1=O,4,2,-4,7,18*,9
CC1(c2ccc(OC(F)F)cc2)NC(=O)N(CC(=O)NC2CCCCC2)C1=O (stereo unspecified),5,-7,5,-12,10,8
SMILES,CHRM5 agonist,M5 PAM,M1 PAM,CHRM1 antagonist,M1 ag,CHRM5 antagonist
CCOc1ccc(NC(=S)N2CCC(C(=O)c3ccc(OC)cc3)CC2)cc1,0,-4,29*,-30,0,-2
CC(=O)Nc1ccc(/C=N/N2CCCCC2)cc1,15,20*,-15,13,35*,-17
CCSc1nnc(NC(=O)NC(CC)(C(F)(F)F)C(F)(F)F)s1,3,-21,-2,7,1,31*
Cc1ccccc1NC(=O)COc1coc(CN2CCCc3ccccc32)cc1=O,5,-5,26*,-9,-1,0
COc1ccc(-c2c[n+]3c(n2-c2ccccc2)SCC3)cc1,-17,6,-23,62*,-9,0
Cc1ccc(NC(=O)CN2CCc3cc4c(cc3C2C)OCCCO4)cc1C (stereo unspecified),-2,-3,0,0,-3,-2
O=C1N/C(=C/c2ccc(N3CCOCC3)o2)C(=O)N1c1cccc(Cl)c1,2,-2,-9,14,-3,7
CCOC(=O)C1=C(COC(=O)/C=C/c2ccccc2F)NC(=O)NC1C (stereo unspecified),4,-21,-13,27*,0,9
CC(CNS(=O)(=O)c1ccc2c(c1)CC(=O)N2C)c1ccccc1 (stereo unspecified),3,-5,-5,2,-1,10
CC12CNCC(C)(CN(C(c3ccccc3)c3ccccc3)C1)C2,-9,-9,-22,59*,-6,9
O=C(Nc1cccc(S(=O)(=O)N2CCCC2)c1)c1cc(S(=O)(=O)N2CCOCC2)ccc1F,-1,-7,-6,0,-2,1
Cc1c(C(=O)NCC2COc3ccccc3O2)oc2ccc(S(=O)(=O)N3CCOCC3)cc12 (stereo unspecified),6,-21,-7,35*,2,24
O=C(C[N+]1(CC#Cc2ccccc2)CCCCC1)c1ccc(Cl)cc1,-10,-16,-38,52*,-16,19
O=C1NC(Cc2ccc(O)cc2)c2nc3ccc(F)cc3c(=O)n2-c2cc3ccccc3cc21 (stereo unspecified),3,-10,-10,23*,-1,2
CCc1noc(N)c1C(=O)Nc1ccc(F)c(Cl)c1,-5,22*,1,-20,-2,-10
